Compound activity: PubChem BioAssay, several laboratories
FLuc stim CS = affects firefly luciferase, flagging false hits in luciferase stimulation screens | P08659 | ATPlite luciferase biochemical, luminescence, 10 min; 0 = ATP-free wells, 1 = DMSO control | activation factor at 10 µM | 200,000 tested, under 10 active | AID 1027;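 active = luciferase activation factor, scaled between plate controls, of at least 2 with compound at 10 µM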
Target sequence (P08659 whole entry, looked up): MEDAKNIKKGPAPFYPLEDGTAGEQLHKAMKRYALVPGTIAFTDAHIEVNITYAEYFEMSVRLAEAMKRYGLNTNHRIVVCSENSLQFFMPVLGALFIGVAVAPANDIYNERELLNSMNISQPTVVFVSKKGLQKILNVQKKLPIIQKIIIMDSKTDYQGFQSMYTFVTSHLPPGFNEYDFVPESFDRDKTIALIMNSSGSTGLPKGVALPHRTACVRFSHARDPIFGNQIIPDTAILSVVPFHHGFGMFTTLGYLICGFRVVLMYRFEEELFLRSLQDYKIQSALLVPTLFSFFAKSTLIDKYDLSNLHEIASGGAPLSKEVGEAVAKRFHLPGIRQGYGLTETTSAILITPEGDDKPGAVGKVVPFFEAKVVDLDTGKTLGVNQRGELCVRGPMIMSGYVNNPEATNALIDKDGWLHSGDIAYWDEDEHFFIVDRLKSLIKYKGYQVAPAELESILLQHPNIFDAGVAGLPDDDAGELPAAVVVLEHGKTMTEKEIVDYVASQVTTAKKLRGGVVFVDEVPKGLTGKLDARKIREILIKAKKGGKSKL
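System: luciferase plus luciferin reagent, cell-free; medium: PBS as buffer for the ATP substrate; dosing: test compounds dosed from 2 mM stocks in 100% DMSO; timing: 10 min post-reagent at room temperature; measured by: luminescence measurement of luciferase light output; evaluation: luciferase activation, seen as luminescence increase over controls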
STAT3 inh-1 = inhibitors of IL-6 induced STAT3 signaling; inhibition, % at 5.5 µM; 190,000 compounds, 0.89% hits; U3A cells, IL-6 STAT3-luciferase reporter, luminescence; host cell line lacks STAT1; AID 862;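 active = inhibition above the mean inhibition across all screened compounds plus 3 SD, cut at about 44% in these data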;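 also: 0% = DMSO only wells and 100% = 100 µM nifuroxazide control wells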
TRAIL sens C8 = sensitizes caspase-8 expressing cells to TRAIL; NB7+C8 cells + TRAIL, ATPlite viability luminescence; AID 624354; inhibition (viability loss, TRAIL sensitization), % at 10 µM; 360,000 compounds, 1% hits;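 active = compounds causing at least 50% loss of cell viability in the single-dose screen, relative to plate controls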
PPC-1+TRAIL kill = PPC-1 cancer cell killing with TRAIL present; PPC-1 cells + TRAIL, ATPLite viability luminescence; cell killing (% activity), % at 4 µM or 5 µM; 220,000 compounds, 0.41% hits; AID 1443;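 active = cell killing above 50% in the first pass at 4 µM, then a duplicate retest at 5 µM averaging 50% or more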;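 also: plate controls were cells with TRAIL plus DMSO for no effect and medium-only wells lacking cells for full effect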
FLuc inh counter = counter-screen for luciferase assay inhibitors: firefly luciferase inhibition; 200,000 compounds, 1.5% hits; AID 1006; P08659; ATPLite firefly luciferase biochemical luminescence, 10 min; inhibition, % at 10 µM;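 active = inhibition above about 50% when tested at 10 µM, limit read from the data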
HSP90 inh = inhibitors of HSP90 luciferase refolding in rabbit reticulocyte lysate | luciferase refolding luminescence, 3 h | inhibition, % at 5.6 µM | 290,000 compounds, 0.91% hits;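 active = inhibition above the screen-wide mean plus 3 SD, computed separately per campaign, cut at about 16% in these data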;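 also: 0% = DMSO wells and 100% = 60 µM geldanamycin wells; inhibitors lower the luminescence because luciferase stays unfolded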
STAT3 inh-2 = STAT3 inhibition, confirmation assay; 1,200 compounds, 45% hits; U3A cells, IL-6 STAT3 luciferase reporter, luminescence; cell line lacks STAT1; inhibition, % at 5.7 µM; shares compounds with STAT3 inh-1;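 active = inhibition above the hit cutoff computed for the primary STAT3 screen, cut at about 44% in these data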;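 also: 0% = IL-6 plus DMSO and 100% = IL-6 plus nifuroxazide control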
NFkB inh 2 = NF-kappaB inhibition in STAT3 inhibitor counter-screen; HEK293T NF-kB luciferase reporter, TNF-alpha induced; 1,200 compounds, 36% hits; inhibition, % at 5.7 µM; shares compounds with STAT3 inh-1;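 active = inhibition above the mean of solvent-only control wells plus 3 SD, cutoff set per campaign, cut at about 13% in these data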;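 also: 0% = TNF-alpha with DMSO and 100% = TNF-alpha with MG high control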
STAT1 inh STAT3c = STAT1 inhibition in STAT3 inhibitor counter-screen | 1,200 compounds, 27% hits | inhibition, % at 5.7 µM | NIH 3T3 STAT1-luciferase reporter, IFN-gamma induced, luminescence | shares compounds with STAT3 inh-1;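 active = inhibition above the mean plus 3 SD of solvent-only control wells, limit set per screening run, cut at about 16% in these data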;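 also: 0% = DMSO with IFN-gamma and 100% = nifuroxazide control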
* hit, by the source's call; . = no result shown. This is a sample that favours compounds with a hit; in the whole collection about 2.2% have one here.

SMILES	FLuc stim CS	STAT3 inh-1	TRAIL sens C8	PPC-1+TRAIL kill	FLuc inh counter	HSP90 inh	STAT3 inh-2	NFkB inh 2	STAT1 inh STAT3c
CCN(CCO)c1ccc(Nc2cc(-c3ccc(-c4ccccc4)cc3)ncn2)cc1	.	.	10	.	.	.	.	.	.
COc1ccc(-c2cc(C(=O)Nc3cc(C)n(Cc4ccc(Cl)cc4)n3)no2)cc1OC	1	74*	25	8	-4	-1	71*	29*	2
CCOc1cccc(C(=O)Nc2nnc(-c3ccco3)s2)c1	0.6	47*	13	29	41	5	7	-15	-61
COc1ccc(C(=O)c2ccccc2)c2c(O)ccc(C(=O)c3ccccc3)c12	1.1	65*	10	4	-8	7	62*	16*	-1
CCOc1ccc(CCNc2nc3ccc(C)cc3n3cnnc23)cc1OCC	.	.	-6	.	.	2	.	.	.
O=C(Nc1ccc(Oc2ccccc2)cc1)C1CCN(c2c3c(nc4ncnn24)CCC3)CC1	1.1	52*	40	-5	-7	3	47*	-4	11
O=C(CCc1ccccc1)NC(=S)Nc1cccc(Br)c1	1.1	2	-6	16	-9	-3	.	.	.
COc1ccc(/C=C(\C#N)C(=O)N2CCOCC2)cc1Br	1	15	-32	-5	-2	0	.	.	.
COc1ccc(C(CNc2ccc(S(=O)(=O)N3CCN(C)CC3)cc2[N+](=O)[O-])N(C)C)cc1 (stereo unspecified)	.	.	3	.	.	.	.	.	.
Cc1cc(-c2cn3ccccc3n2)c(C)n1-c1ccccc1	0.1	58*	64*	4	94*	2	21	-18	-83
CC(C)(C)c1cc(NC(=O)Nc2ccccc2)no1	.	.	16	.	.	-1	.	.	.
CCOC(=O)C1CCN(C(c2cccnc2)c2c(NC(=O)c3ccco3)sc(C)c2C)CC1 (stereo unspecified)	1	50*	10	20	0	3	64*	14*	-2
N/C(=N\OC(=O)c1cccc(Br)c1)c1ccc([N+](=O)[O-])cc1	.	.	-15	.	.	4	.	.	.
COc1ccc(CCNc2cc(N3CCN(C(=O)c4ccccc4F)CC3)ccc2[N+](=O)[O-])cc1OC	1	69*	52*	21	-4	-4	84*	37*	19*
Nc1nc(Nc2ccccc2)nc2ccccc12	0.1	57*	60*	43	88*	11	14	-23	-92
Cc1cc(Nc2cccc([N+](=O)[O-])c2)n2c(nc3ccccc32)c1C#N	1	80*	-1	27	-4	2	73*	46*	55*
O=C(Nc1ccccc1O)c1nc(Cl)ccc1Cl	1	-58	-3	15	0	2	.	.	.
COCCn1c(C)cc(C(=O)COC(=O)c2ccc(S(=O)(=O)N(C)C)cc2)c1C	.	.	-3	.	.	.	.	.	.
COC(=O)c1nc(N)sc1-c1ccc(Cl)c(Cl)c1	.	.	-2	15	.	-4	.	.	.
O=C(Nc1ccccc1)Nc1ncc([N+](=O)[O-])s1	0.7	54*	55*	24	27	8	3	-32	-99
CN(C)c1ccc(C=Nc2ccccc2C(N)=O)cc1	0.1	45*	85*	80*	89*	10	31	9	-44
NC(=O)C1(N2CCCCC2)CCN(C(=S)Nc2cccc(Cl)c2)CC1	1	17	-10	5	-3	3	.	.	.
CC(C)Sc1nc(SCC(=O)O)c2c3c(sc2n1)COC(C)(C)C3	.	.	5	5	.	8	.	.	.
CCOc1ncccc1C(=O)OCC(=O)Nc1ccc(-c2nc3ccc(C)cc3s2)cc1	0.8	72*	75*	38	21	0	46*	-20	-25
COc1cc(C)ccc1OCc1cc(C(=O)N(Cc2c(C)nn(C)c2C)C2CC2)no1	.	.	10	.	.	-4	.	.	.
SMILES	FLuc stim CS	STAT3 inh-1	TRAIL sens C8	PPC-1+TRAIL kill	FLuc inh counter	HSP90 inh	STAT3 inh-2	NFkB inh 2	STAT1 inh STAT3c
N/C(=N\OC(=O)c1ccc(F)cc1)c1cccc([N+](=O)[O-])c1	.	.	6	.	.	-1	.	.	.
CC(C)(C)C1C/C(=C/c2ccccn2)C(=O)/C(=C/c2ccccn2)C1 (stereo unspecified)	1.1	48*	15	38	-6	4	22	52*	-113
CN(C)S(=O)(=O)c1ccc(C(=O)Nc2nc(-c3cc4ccccc4o3)cs2)cc1	1	53*	40	25	-4	1	76*	20*	16*
O=C1/C(=C/c2cccc(Br)c2)SC(=S)N1/N=C/c1cc([N+](=O)[O-])ccc1O	.	.	4	20	.	1	.	.	.
Cc1ccc(Cn2ncc3c(N4CCN(Cc5ccc(Cl)cc5)CC4)ncnc32)cc1	1.1	54*	32	-4	-12	-1	49*	25*	3
CC(CCCC(C)(C)O)NC(=O)c1cc(COc2ccc3ncccc3c2)on1 (stereo unspecified)	1	63*	14	10	-3	4	63*	21*	24*
CCCCc1ccc(-c2ccc(C)cc2O)nc1	0.2	51*	43	34	75*	-1	17	-37	-113
CCc1nnc(N/N=C/c2c(F)cccc2Cl)n1N	.	.	7	.	.	-1	.	.	.
CCCCn1nc(C(=O)Nc2ccccc2N2CCCC2)c2ccccc2c1=O	.	.	11	.	.	.	.	.	.
Fc1ccc(NC(=S)Nc2ccc(Cl)cc2Cl)cc1	1	44*	.	-22	0	2	41	-9	-8
O=S(=O)(NCc1ccncc1)c1ccc(Br)s1	1	83*	10	35	-1	5	80*	27*	27*
CC(C)(C)NC(=O)C1(C)CCC(=O)N1CCCn1ccnc1 (stereo unspecified)	.	.	4	.	.	.	.	.	.
Cc1ccc(-c2cc(NC(=O)CCl)n(-c3ccccc3)n2)cc1	1	24	45	36	1	3	.	.	.
COc1ccc(Br)c(C(=O)Nc2nc3ccccc3[nH]2)c1	.	.	-5	.	.	1	.	.	.
CCc1ccc(OCCCCN(C)Cc2ccccc2)cc1	.	.	-21	.	.	-3	.	.	.
Sc1nnc(-c2ccc(Cl)cc2)n1Cc1ccccc1	.	.	-6	.	.	.	.	.	.
